Molecules are shown by their SMILES. Calls of active or inactive are those of the source.

Series [1] addresses T1, Cannabinoid receptor 2 (Homo sapiens, UniProt P34972). The series can be described thus: Agonist activity at human CB2 receptor expressed in CHO-K1 cells assessed as inhibition of forskolin-stimulated cAMP level. It is filed as functional, cell-based. The gist of the method: (§1)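 Receptor (human or rat CB1 or CB2) expressed in CHO-K1 cells, 1000 cells per well, added to compound and incubated at room temperature for 15 min. Read-out is IC50 with Emax.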

The target in series [2] is T1, Cannabinoid receptor 2. The series can be described thus: Agonist activity at human CB2 receptor expressed in CHO-K1 cells assessed as inhibition of forskolin-stimulated cAMP level relative to control. It is filed as functional, cell-based. The gist of the method:
as §1

Series [3] concerns the target T2, Cannabinoid receptor 1 (Homo sapiens, UniProt P21554). The series can be described thus: Agonist activity at human CB1 receptor expressed in CHO-K1 cells assessed as inhibition of forskolin-stimulated cAMP level. It is filed as functional, cell-based. A digest of the protocol:
as §1

A short description of series [4]: Plasma protein binding in rat assessed as fraction unbound. It counts as ADME, cell-free. The gist of the method: (§2)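 Free fraction in rat plasma measured by ultrafiltration or equilibrium dialysis after incubation with rat plasma.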
Series [5] addresses T2, Cannabinoid receptor 1. Put plainly: Agonist activity at human CB1 receptor expressed in CHO-K1 cells assessed as inhibition of forskolin-stimulated cAMP level relative to control. It is filed as functional, cell-based. The gist of the method: as §1
(In general: cAMP levels reflect the balance of adenylyl cyclase and phosphodiesterase activity.)

The target of series [6] is Cannabinoid receptor 1 (Rattus norvegicus, UniProt P20272). The series can be described thus: Agonist activity at rat CB1 receptor expressed in CHO-K1 cells assessed as inhibition of forskolin-stimulated cAMP level. It counts as functional, cell-based. The gist of the method: as §1
Chain of Cannabinoid receptor 1 (Rattus norvegicus, UniProt P20272) (P20272 whole entry): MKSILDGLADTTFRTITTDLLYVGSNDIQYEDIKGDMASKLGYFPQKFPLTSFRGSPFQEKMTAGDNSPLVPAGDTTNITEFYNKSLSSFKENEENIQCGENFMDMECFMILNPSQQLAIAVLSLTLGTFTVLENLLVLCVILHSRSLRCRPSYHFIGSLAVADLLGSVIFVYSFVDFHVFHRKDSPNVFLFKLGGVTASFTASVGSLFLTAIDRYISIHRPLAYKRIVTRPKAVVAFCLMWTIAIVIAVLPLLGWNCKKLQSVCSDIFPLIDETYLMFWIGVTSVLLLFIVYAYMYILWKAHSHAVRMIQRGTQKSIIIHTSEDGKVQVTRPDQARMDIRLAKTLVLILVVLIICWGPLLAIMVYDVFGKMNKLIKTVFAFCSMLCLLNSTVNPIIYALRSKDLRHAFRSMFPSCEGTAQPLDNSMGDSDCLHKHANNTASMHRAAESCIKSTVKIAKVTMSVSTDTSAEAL
Series [7] in a line: Plasma concentration in Lewis rat complete Freund's adjuvant-induced hyperalgesia model at 100 mg/kg, po and sc at 120 mins. Set-up: dose 100 mg/kg, route oral. It is filed as ADME, organism-based. The gist of the method: (§3)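 Rats with CFA-induced hyperalgesia dosed orally or subcutaneously at 100 mpk. Naproxen 20 mg/kg and vehicle served as controls. Paw withdrawal threshold read at baseline, after CFA, and post-dose (30, 60 or 120 min). Plasma, brain and CSF drug levels measured at the 60 or 120 min post-dose timepoint.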

Series [8] can be described thus: Drug level in cerebrospinal fluid of Lewis rat complete Freund's adjuvant-induced hyperalgesia model at 100 mg/kg, po and sc at 120 mins. It counts as ADME, organism-based. The note with it: read-out: Drug uptake. Set-up: dose 100 mg/kg, route oral. The gist of the method: as §3
The nature of series [9]: Plasma protein binding in rat. The settings on record: read-out: PPB (converted). It counts as ADME, cell-free. The gist of the method:
as §2

The nature of series [10]: Drug level in brain of Lewis rat complete Freund's adjuvant-induced hyperalgesia model at 100 mg/kg, po and sc at 120 mins. It is filed as ADME, organism-based. Set-up: dose 100 mg/kg, route oral. The note with it: read-out: Drug uptake. A digest of the protocol:
as §3

Series [11] addresses T3, Cannabinoid receptor 2 (Rattus norvegicus, UniProt Q9QZN9).
T3 sequence (Q9QZN9 whole entry): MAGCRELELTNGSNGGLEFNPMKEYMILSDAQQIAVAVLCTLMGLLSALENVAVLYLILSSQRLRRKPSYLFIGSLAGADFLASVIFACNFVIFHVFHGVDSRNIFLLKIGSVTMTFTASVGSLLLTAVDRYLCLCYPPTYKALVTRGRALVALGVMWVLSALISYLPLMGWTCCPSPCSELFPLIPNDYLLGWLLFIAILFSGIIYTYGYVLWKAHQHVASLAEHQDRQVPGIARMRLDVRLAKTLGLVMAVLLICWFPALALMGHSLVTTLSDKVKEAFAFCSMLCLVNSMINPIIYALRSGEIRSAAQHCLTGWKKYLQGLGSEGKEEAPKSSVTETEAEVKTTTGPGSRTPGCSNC
The series can be described thus: Agonist activity at rat CB2 receptor expressed in CHO-K1 cells assessed as inhibition of forskolin-stimulated cAMP level. It counts as functional, cell-based. The gist of the method: as §1

Series [12] concerns Rattus norvegicus. Put plainly: Analgesic activity in Lewis rat complete Freund's adjuvant-induced hyperalgesia model assessed as reversal in paw withdrawal threshold at 100 mg/kg, po and sc. It counts as functional, organism-based. Set-up: dose 100 mg/kg. The gist of the method: as §3
Series [13] has as its target T4, Cannabinoid receptor 2 (Rattus norvegicus) (UniProt Q9QZN9).
T4 sequence (whole entry): T3 sequence (Q9QZN9 whole entry)
Put plainly: Agonist activity at rat CB2 receptor expressed in CHO-K1 cells assessed as inhibition of forskolin-stimulated cAMP level relative to control. It is filed as functional, cell-based. A digest of the protocol:
as §1

The target in series [14] is T2, Cannabinoid receptor 1. The series can be described thus: Binding affinity to human CB1 receptor.
Series [15] deals with T1, Cannabinoid receptor 2. Put plainly: Binding affinity to human CB2 receptor.
A short description of series [16]: Plasma concentration in Lewis rat complete Freund's adjuvant-induced hyperalgesia model at 100 mg/kg, po and sc at 60 mins. It is filed as ADME, organism-based. Set-up: dose 100 mg/kg, route oral. A digest of the protocol: as §3
Series [17] is described as follows: Drug level in cerebrospinal fluid of Lewis rat complete Freund's adjuvant-induced hyperalgesia model at 100 mg/kg, po and sc at 60 mins. Set-up: dose 100 mg/kg, route oral. It counts as ADME, organism-based. The note with it: read-out: Drug uptake. The gist of the method: as §3
Series [18] in a line: Drug level in brain of Lewis rat complete Freund's adjuvant-induced hyperalgesia at 100 mg/kg, po and sc at 60 mins. Set-up: dose 100 mg/kg, route oral. The settings on record: read-out: Drug uptake. It counts as ADME, organism-based. The gist of the method:
as §3

The test system of series [19] is Rattus norvegicus. The series can be described thus: Neurotoxicity in rat assessed as impairment of motor co-ordination at 100 mg/kg, po by rotarod method. It counts as toxicity, organism-based. The note with it: in vivo. Set-up: dose 100 mg/kg, route oral. In general terms: The rotarod test checks motor coordination on a turning rod.
For series [20], the target named is Cannabinoid receptor 1 (Rattus norvegicus) (UniProt P20272). The series can be described thus: Agonist activity at rat CB1 receptor expressed in CHO-K1 cells assessed as inhibition of forskolin-stimulated cAMP level relative to control. It counts as functional, cell-based. The gist of the method: as §1
Chain of Cannabinoid receptor 1 (Rattus norvegicus) (P20272 whole entry): as the sequence (P20272 whole entry) above

T2 sequence (P21554 whole entry): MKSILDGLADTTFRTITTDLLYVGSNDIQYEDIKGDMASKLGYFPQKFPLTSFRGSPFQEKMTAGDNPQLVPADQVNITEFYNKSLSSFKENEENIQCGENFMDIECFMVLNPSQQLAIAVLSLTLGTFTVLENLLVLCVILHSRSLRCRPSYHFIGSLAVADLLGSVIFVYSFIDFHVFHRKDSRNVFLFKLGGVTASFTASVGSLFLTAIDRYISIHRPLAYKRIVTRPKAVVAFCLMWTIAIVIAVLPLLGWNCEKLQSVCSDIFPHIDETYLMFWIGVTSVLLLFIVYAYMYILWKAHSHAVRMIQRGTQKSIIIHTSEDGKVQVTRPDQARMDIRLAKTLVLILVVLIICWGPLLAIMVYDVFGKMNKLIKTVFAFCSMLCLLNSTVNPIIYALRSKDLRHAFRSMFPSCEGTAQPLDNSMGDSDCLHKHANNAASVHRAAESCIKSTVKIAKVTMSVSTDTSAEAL
T1 sequence (P34972 whole entry): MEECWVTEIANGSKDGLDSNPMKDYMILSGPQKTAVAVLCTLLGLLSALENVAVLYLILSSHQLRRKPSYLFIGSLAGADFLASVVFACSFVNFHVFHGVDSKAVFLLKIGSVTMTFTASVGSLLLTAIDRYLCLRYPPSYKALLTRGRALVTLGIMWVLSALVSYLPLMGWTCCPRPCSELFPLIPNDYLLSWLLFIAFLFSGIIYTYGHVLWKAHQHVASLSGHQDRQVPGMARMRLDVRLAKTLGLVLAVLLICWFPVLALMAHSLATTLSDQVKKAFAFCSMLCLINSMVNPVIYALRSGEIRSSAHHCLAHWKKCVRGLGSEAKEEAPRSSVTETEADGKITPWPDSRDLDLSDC

As a reminder, the IC50 is the midpoint of a concentration-inhibition curve. A word on the Emax: it is the greatest response seen or fitted, relative to the assay's reference. In the case of `O=C(NC(c1cccnc1)C(F)(F)F)c1nc(N2CCOCC2)c2cnccn12` (stereo not given), the IC50 was 69 nM in series [1] and above 17000 nM in series [3]. Also, the Emax in [2] was determined as 98%. In addition, the fraction unbound in [4] turned out to be 0.25.
Consider `O=C(c1cccc(Cl)c1Cl)c1nc(CN2CCC(F)(F)CC2)c2ccccn12`, for which the Emax in [5] turned out to be 101%; in [2], 110%. In addition, the figures for the IC50 in [1] and in series [3] were 0.3 nM and 90 nM, respectively.
On to `O=C(c1cccc(F)c1C(F)(F)F)c1nc(CN2CCOCC2)c2ccccn12`, for which the Emax in [5] turned out to be 97%; in series [2], 98%. The IC50 in [1] is 0.7 nM; in series [3] it was 2230 nM. Moreover, the fraction unbound in [4] came out at 0.03.
For the molecule `O=C(NC(C1CC1)C1CC1)c1nc(C2CC2)n2ccccc12`, the IC50 in series [1] is 7 nM; in [3], above 17000 nM. Besides, in series [2], the Emax is 99%. In addition, the fraction unbound in series [4] came out at 0.03.
The matching figures for `C[C@@H](NC(=O)c1nc(N2CCC(F)(F)CC2)c2cnccn12)C(C)(C)C`: 36 nM, above 17000 nM, 99% and 0.06.
Regarding `O=C(NC(c1ccncc1)c1ccc(F)cc1)c1nc(N2CCC(F)(F)C2)c2cnccn12` (stereo not given), the IC50 was 92 nM in series [1] and above 17000 nM in series [3]. In series [2], the Emax came out at 96%. In addition, the fraction unbound in [4] is 0.03.
The matching figures for `O=C(N[C@H](c1ccccn1)C(F)(F)F)c1nc(N2CCOCC2)c2cnccn12`: 139 nM, above 17000 nM, 94% and 0.18.
Regarding `O=C(NCC1(CO)CCCC1)c1nc(N2CCOCC2)n2ccccc12`, the IC50 in [6] was above 17000 nM; in [1] it was 33 nM; in [3], above 17000 nM; in [11], 58 nM. The concentration at 2 h in series [7] is 4300 nM; in series [8], 300 nM; in [10] it was 1300 nM. The Emax was 99% in series [2] and 87% in series [13]. The fraction unbound in series [9] and in [4] was 0.16 each time. Moreover, in series [12], the outcome was inactive.
By Ki is commonly meant the equilibrium dissociation constant of an inhibitor or competing ligand from its target. A high value points to lower affinity. Take `COc1ccc2c(c1)c(CCN1CCOCC1)c(C)n2C(=O)c1cccc(Cl)c1Cl`: the Ki in series [14] was 2000 nM; in series [15], 10 nM.
For `O=C(c1cccc(Cl)c1Cl)c1nc(CN2CCOCC2)c2ccccn12`, the IC50 in series [6] was 1070 nM; in series [1], 5 nM; in series [3], 2560 nM; in [11] it was 11 nM. The Emax turned out to be 66% in series [5], 94% in series [2], 104% in series [20] and 87% in series [13]. For the same molecule, the concentration at 1 h in series [16] worked out at 4500 nM; in series [17], 110 nM; in [18], 5400 nM. Further, the fraction unbound in series [9] and in [4] was 0.24 each time. Further, the Activity result is “Toxic” in series [19] and “Dose-dependent effect” in [12].
With `O=C(NCC1(CO)CCCC1)c1nc(CN2CCC(F)(F)CC2)n2ccccc12`, the Emax in series [5] was found to be 99%; in [2] it was 88%. The IC50 in series [1] turned out to be 3 nM; in series [3], 68 nM.
For `CC(C)(C)CNC(=O)c1nc(C2CC2)n2ccccc12`, the IC50 in series [1] is 21 nM; in [3] it was above 17000 nM. Besides, the Emax in [2] was determined as 97%. Also, in [4], the fraction unbound is 0.05.
With `O=C(Nc1cccc(C(F)(F)F)n1)c1nc(CN2CCC(F)(F)CC2)c2ccccn12`, the figures for the Emax in series [5] and in [2] were 100% and 98%, respectively. Further, the IC50 is 1.7 nM in series [1] and 347 nM in series [3].
For the molecule `O=C(N[C@H](c1ccccn1)C(F)(F)F)c1nc(N2CCOCC2)n2ccccc12`, the Emax stood at 55% in series [5] and 97% in series [2]. In addition, the values for the IC50 in [1] and in series [3] were 21 nM and 705 nM, respectively. The fraction unbound in series [4] came to 0.1.
As for `O=C(Nc1cccc(C(F)(F)F)n1)c1nc(CN2CCS(=O)(=O)CC2)c2ccccn12`, the Emax was 54% in series [5] and 80% in [2]. Also, the figures for the IC50 in [1] and in series [3] were 44 nM and 12700 nM, respectively. The fraction unbound in [4] was 0.11.

The values are drawn from ChEMBL document CHEMBL1759910, “Imidazopyridine CB2 agonists: optimization of CB2/CB1 selectivity and implications for in vivo analgesic efficacy” (Bioorg Med Chem Lett, 2011).
